Experimental data reported in ChEMBL document CHEMBL1124215, “Improved delivery through biological membranes. 26. Design, synthesis, and pharmacological activity of a novel chemical delivery system for beta-adrenergic blocking agents” (1988).
Active and inactive are the calls of the source. The calls are words filed in the database; no cut-off is given here.

Legend:
[1] = tested on: Oryctolagus cuniculus; assay: Concentration of propranolone oxime in aqueous humor of rabbit after 60 min administration of compound; N/A= no oxime can be present after administration of propranolone hydrochloride; assay type: functional, organism-based; conditions: Aqueous humor of eyeball
In short: (§1)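 Adult male New Zealand albino rabbits (2.5–3.5 kg), at least four per time point. 100 µL of a 1% solution in saline was instilled topically into both eyes. Animals were killed at 30, 60 or 120 min. Cornea and iris-ciliary body were homogenized in methanol to 10% homogenates and deproteinized by centrifugation. Aqueous humor was analysed undiluted. HPLC was calibrated against spiked control-rabbit tissue. Values are mean ± SE, µg/g.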

[2] = tested on: Oryctolagus cuniculus; assay: Effect on IOP of rabbits 4 hr after administration (2.5%); assay type: functional
In short: (§2)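 IOP was read by pneumatonometer in unrestrained, unanesthetized rabbits after local propacaine drops. Drug was given as a 1% or 2.5% solution in pH 7.4 buffer or saline to both eyes, at least four rabbits per group; controls (at least three) received carrier only. Readings were taken at 30 and 60 min and at 2, 3, 4, 6 and 8 h. Values are mean ± SE; Student's t test.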

[3] = tested on: Oryctolagus cuniculus; assay: Effect on IOP of rabbits 8 hr min after administration (1%); assay type: functional; in short: as §2
[4] = tested on: Oryctolagus cuniculus; assay: Percentage change of IOP in rabbits after 60 min administration (1%) of compound; assay type: functional
In short: (§3)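 Rabbits received 1% or 2.5% drug solution in pH 7.4 buffer or saline in both eyes, at least four per group. A control group of at least three rabbits received carrier only. IOP was read by pneumatonometer in unrestrained, unanesthetized animals after one drop of 0.5% propacaine diluted 1:2 with saline. Readings were taken at 30 and 60 min and at 2–8 h. Values are mean ± SE, with significance by Student's t test.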

[5] = tested on: Oryctolagus cuniculus; assay: Effect on IOP of rabbits 3h after administration (2.5%); assay type: functional; in short: as §2
[6] = tested on: Oryctolagus cuniculus; assay: Effect on IOP of rabbits 3h after administration (1%); assay type: functional; in short: as §2
[7] = tested on: Oryctolagus cuniculus; assay: Effect on IOP of rabbits 30 mins after administration (1%); assay type: functional; in short: as §2
[8] = tested on: Oryctolagus cuniculus; assay: Effect on IOP of rabbits 2 hr after administration (1%); assay type: functional; in short: as §2
[9] = tested on: Oryctolagus cuniculus; assay: Percentage change of IOP in rabbits after 3h administration (2.5%) of compound; assay type: functional; in short: as §3
[10] = tested on: Oryctolagus cuniculus; assay: Effect on IOP of rabbits 4 hr after administration (1%); assay type: functional; in short: as §2
[11] = tested on: Oryctolagus cuniculus; assay: Concentration in iris-ciliary body of rabbit after 30 min administration of compound; assay type: functional, organism-based; in short: as §1
[12] = tested on: Oryctolagus cuniculus; assay: Concentration in aqueous humor of rabbit after 60 min administration of compound; assay type: functional, organism-based; conditions: Aqueous humor of eyeball; in short: as §1
[13] = tested on: Oryctolagus cuniculus; assay: Concentration of propranolone oxime in iris-ciliary body of rabbit after 60 min administration of compound; N/A= no oxime can be present after administration of propranolone hydrochloride; assay type: functional, organism-based; in short: as §1
[14] = tested on: Oryctolagus cuniculus; assay: Concentration of propranolone oxime in cornea of rabbit after 60 min administration of compound; N/A= no oxime can be present after administration of propranolone hydrochloride; assay type: functional, organism-based; in short: as §1
[15] = tested on: Oryctolagus cuniculus; assay: Concentration of propranolone oxime in iris-ciliary body of rabbit after 120 min administration of compound; N/A= no oxime can be present after administration of propranolone hydrochloride; assay type: functional, organism-based; in short: as §1
[16] = tested on: Oryctolagus cuniculus; assay: Percentage change of IOP in rabbits after 6 hr administration (1%) of compound; assay type: functional; in short: as §3
[17] = tested on: Oryctolagus cuniculus; assay: Percentage change of IOP in rabbits after 0 min administration (1%) of compound; assay type: functional; in short: as §2
[18] = tested on: Oryctolagus cuniculus; assay: Concentration in cornea of rabbit after 30 min administration of compound; assay type: functional, organism-based; in short: as §1
[19] = tested on: Oryctolagus cuniculus; assay: Concentration of propranolone oxime in cornea of rabbit after 120 min administration of compound; N/A= no oxime can be present after administration of propranolone hydrochloride; assay type: functional, organism-based; in short: as §1
[20] = tested on: Oryctolagus cuniculus; assay: Concentration of propranolone oxime in cornea of rabbit after 30 min administration of compound; N/A= no oxime can be present after administration of propranolone hydrochloride; assay type: functional, organism-based; in short: as §1
[21] = tested on: Oryctolagus cuniculus; assay: Percentage change of IOP in rabbits after 60 min administration (2.5%) of compound; assay type: functional; in short: as §3
[22] = tested on: Oryctolagus cuniculus; assay: Effect on IOP of rabbits 60 mins after administration (2.5%); assay type: functional; in short: as §2
[23] = tested on: Oryctolagus cuniculus; assay: Percentage change of IOP in rabbits after 8 hr administration (2.5%) of compound; assay type: functional; in short: as §3
[24] = tested on: Oryctolagus cuniculus; assay: Percentage change of IOP in rabbits after 6 hr administration (2.5%) of compound; assay type: functional; in short: as §3
[25] = tested on: Oryctolagus cuniculus; assay: Effect on IOP of rabbits 6 hr min after administration (2.5%); assay type: functional; in short: as §2
[26] = tested on: Oryctolagus cuniculus; assay: Percentage change of IOP in rabbits after 0 min administration (2.5%) of compound; assay type: functional; in short: as §2
[27] = tested on: Oryctolagus cuniculus; assay: Percentage change of IOP in rabbits after 2 hr administration (2.5%) of compound; assay type: functional; in short: as §2
[28] = tested on: Oryctolagus cuniculus; assay: Concentration of propranolone oxime in aqueous humor of rabbit after 30 min administration of compound; N/A= no oxime can be present after administration of propranolone hydrochloride; assay type: functional, organism-based; conditions: Aqueous humor of eyeball; in short: as §1
[29] = tested on: Oryctolagus cuniculus; assay: Concentration of propranolone oxime in iris-ciliary body of rabbit after 30 min administration of compound; N/A= no oxime can be present after administration of propranolone hydrochloride; assay type: functional, organism-based; in short: as §1
[30] = tested on: Oryctolagus cuniculus; assay: Percentage change of IOP in rabbits after 30 min administration (2.5%) of compound; assay type: functional; in short: as §3
[31] = tested on: Oryctolagus cuniculus; assay: Effect on IOP of rabbits 60 min after administration (1%); assay type: functional; in short: as §2
[32] = tested on: Oryctolagus cuniculus; assay: Effect on IOP of rabbits 0 min after administration (1%); assay type: functional; in short: as §2
[33] = tested on: Oryctolagus cuniculus; assay: Effect on IOP of rabbits 0 min after administration (2.5%); assay type: functional; in short: as §2
[34] = tested on: Oryctolagus cuniculus; assay: Percentage change of IOP in rabbits after 4 hr administration (2.5%) of compound; assay type: functional; in short: as §3
[35] = tested on: Oryctolagus cuniculus; assay: Percentage change of IOP in rabbits after 2 hr administration (1%) of compound; assay type: functional; in short: as §2
[36] = tested on: Oryctolagus cuniculus; assay: Effect on IOP of rabbits 2 hr after administration (2.5%); assay type: functional; in short: as §2
[37] = tested on: Oryctolagus cuniculus; assay: Concentration in cornea of rabbit after 60 min administration of compound; assay type: functional, organism-based; in short: as §1
[38] = tested on: Oryctolagus cuniculus; assay: Effect on IOP of rabbits 8 hr min after administration (2.5%); assay type: functional; in short: as §2
[39] = tested on: Oryctolagus cuniculus; assay: Concentration in aqueous humor of rabbit after 30 min administration of compound; assay type: functional, organism-based; conditions: Aqueous humor of eyeball; in short: as §1
[40] = tested on: Oryctolagus cuniculus; assay: Effect on IOP of rabbits 30 mins after administration (2.5%); assay type: functional; in short: as §2
[41] = tested on: Oryctolagus cuniculus; assay: Percentage change of IOP in rabbits after 3h administration (1%) of compound; assay type: functional; in short: as §3
[42] = tested on: Oryctolagus cuniculus; assay: Concentration of propranolone oxime in aqueous humor of rabbit after 120 min administration of compound; N/A= no oxime can be present after administration of propranolone hydrochloride; assay type: functional, organism-based; conditions: Aqueous humor of eyeball; in short: as §1
[43] = tested on: Oryctolagus cuniculus; assay: Percentage change of IOP in rabbits after 4 hr administration (1%) of compound; assay type: functional; in short: as §3
[44] = tested on: Oryctolagus cuniculus; assay: Percentage change of IOP in rabbits after 8 hr administration (1%) of compound; assay type: functional; in short: as §3
[45] = tested on: Oryctolagus cuniculus; assay: Effect on IOP of rabbits 6 hr min after administration (1%); assay type: functional; in short: as §2
[46] = tested on: Oryctolagus cuniculus; assay: Percentage change of IOP in rabbits after 30 min administration (1%) of compound; assay type: functional; in short: as §3
[47] = tested on: Oryctolagus cuniculus; assay: Effect on IOP of rabbits 5 hr after administration (1%); assay type: functional
[48] = tested on: Oryctolagus cuniculus; assay: Effect on IOP of rabbits 8 hr after administration (1%); assay type: functional; in short: as §2
[49] = tested on: Oryctolagus cuniculus; assay: Effect on IOP of rabbits 1 hr after administration (1%); assay type: functional; in short: as §2
[50] = tested on: Oryctolagus cuniculus; assay: Percentage change of IOP in rabbits after 5 hr administration (1%) of compound; assay type: functional; in short: as §3
[51] = tested on: Oryctolagus cuniculus; assay: Percentage change of IOP in rabbits after 1 hr administration (1%) of compound; assay type: functional; in short: as §2
[52] = tested on: Oryctolagus cuniculus; assay: Effect on IOP of rabbits 6 hr after administration (1%); assay type: functional; in short: as §2

CC(C)NCC(O)COc1cccc2ccccc12 (stereo not drawn) [PROPRANOLOL]
Concentration [1]: inactive
IOP [2]: 25.6 mmHg
IOP [3]: 30.2 mmHg
Change [4]: >-10.39%
IOP [5]: 25.7 mmHg
IOP [6]: 27.4 mmHg
IOP [7]: 29 mmHg
IOP [8]: 29.1 mmHg
Change [9]: 1.18%
IOP [10]: 28.2 mmHg
Concentration [11]: 8.1 µg/g
Concentration [12]: 0.3 µg/g
Concentration [13]: inactive
Concentration [14]: inactive
Concentration [15]: inactive
Change [16]: -5.84%
Change [17]: 0%
Concentration [18]: 47.1 µg/g
Concentration [19]: inactive
Concentration [20]: inactive
Change [21]: >9.84%
IOP [22]: 27.9 mmHg
Change [23]: -0.79%
Change [24]: 0%
IOP [25]: 25.4 mmHg
Change [26]: 0%
Change [27]: 1.18%
Concentration [28]: inactive
Concentration [29]: inactive
Change [30]: >8.66%
IOP [31]: 27.6 mmHg
IOP [32]: 30.8 mmHg
IOP [33]: 25.4 mmHg
Change [34]: 0.79%
Change [35]: -5.52%
IOP [36]: 25.7 mmHg
Concentration [37]: 14.5 µg/g
IOP [38]: 25.2 mmHg
Concentration [39]: 1.3 µg/g
IOP [40]: 27.6 mmHg
Change [41]: -11.04%
Concentration [42]: inactive
Change [43]: -8.44%
Change [44]: -1.95%
IOP [45]: 29 mmHg
Change [46]: >-9.1%

CC(C)(C)NC[C@H](O)COc1nsnc1N1CCOCC1 (stereo in doubt) [TIMOLOL]
IOP [47]: 26.88 mmHg
IOP [6]: 25.13 mmHg
IOP [7]: 27.75 mmHg
IOP [8]: 24 mmHg
IOP [10]: 26.93 mmHg
IOP [48]: 26.33 mmHg
IOP [49]: 24.3 mmHg
Change [16]: 1.2%
Change [17]: 0%
Change [50]: -5.49%
Change [51]: -14.6%
IOP [32]: 28.44 mmHg
Change [35]: -15.6%
IOP [52]: 28.78 mmHg
Change [41]: -11.6%
Change [43]: -5.31%
Change [46]: -2.43%
